# Assays:
# Rattus norvegicus [1] = assay: Antiinflammatory activity against carrageenan-induced paw edema in po dosed rat administered 1 hr before carrageenan challenge assessed after 1 hr; type: functional
# Method in brief: (§1)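 Rats of about 200 g dosed orally; 1 h later, 1 mg carrageenan in […] physiological solution injected subplantar into the hind left paw. Paw volume measured hourly for 4 h by plethysmometer, dipping the paw in 0.45% saline. Read-out is % change in paw volume versus baseline, given as % inhibition of oedema ± S.E. Indomethacin served as reference.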
# Rattus norvegicus [2] = assay: Antiinflammatory activity against carrageenan-induced paw edema in po dosed rat administered 1 hr before carrageenan challenge assessed after 2 hrs; type: functional; method in brief: as §1
# Rattus norvegicus [3] = assay: Antiinflammatory activity against carrageenan-induced paw edema in po dosed rat administered 1 hr before carrageenan challenge assessed after 3 hrs; type: functional; method in brief: as §1
# Rattus norvegicus [4] = assay: Antiinflammatory activity against carrageenan-induced paw edema in po dosed rat administered 1 hr before carrageenan challenge assessed after 4 hrs; type: functional; method in brief: as §1
# Biomphalaria alexandrina = assay: Molluscicidal activity against Biomphalaria alexandrina assessed as mortality at 10 ppm after 24 hrs; type: organism-based; settings: in vivo
# Method in brief: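 Compounds dissolved with a few drops of Tween 20 and 2 mL DMSO, then diluted with untreated Nile raw water to 1, 5 or 10 ppm in aerated glass jars. Ten snails per concentration held 24 h at 25 °C. Mean number killed over three repeats recorded. Controls received Tween 20/DMSO in water; Bayluscide served as reference. Follows WHO guidelines, modified.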
SMILES,inhibition (INH) (Rattus norvegicus [1]) [%],inhibition (INH) (Rattus norvegicus [2]) [%],inhibition (INH) (Rattus norvegicus [3]) [%],inhibition (INH) (Rattus norvegicus [4]) [%],Activity (Biomphalaria alexandrina)
Clc1ccc(OCc2nnc3n2N=C(c2cc4ccccc4o2)/C(=C/c2cn(-c4ccccc4)nc2-c2cc4ccccc4o2)S3)c(Cl)c1,29.71,41.32,59.66,35.78,
Clc1ccc(OCc2nnc3sc(-c4ccco4)nn23)c(Cl)c1,51.38,54.62,99.24,93.97,
COc1ccc(-c2nn3c(COc4ccc(Cl)cc4Cl)nnc3s2)cc1,26.75,46.22,56.34,44.34,
Nn1c(S)nnc1COc1ccc(Cl)cc1Cl,50,60.3,102.8511,81.75,Toxic
Clc1ccc(OCc2nnc3n2N=C(c2ccccc2)CS3)c(Cl)c1,27.66,45.62,60.42,48.51,
O=C(Nc1ccc([N+](=O)[O-])cc1Cl)c1cc(Cl)ccc1O [NICLOSAMIDE],,,,,Toxic
COc1ccc2c(c1)c(CC(=O)O)c(C)n2C(=O)c1ccc(Cl)cc1 [INDOMETHACIN],24.8,20.97,26.29,20.19,
Clc1ccc(OCc2nnc3snnn23)c(Cl)c1,70.78,94.8,108.482,74.03,Toxic
Clc1ccc(OCc2nn3c(COc4ccc(Cl)cc4Cl)nnc3s2)c(Cl)c1,26.95,48.4,63.15,58.48,
O=[N+]([O-])c1ccc(-c2nn3c(COc4ccc(Cl)cc4Cl)nnc3s2)c([N+](=O)[O-])c1,32.16,66.06,68.04,63.95,
